The values below come from ChEMBL document CHEMBL5252514, “Conopeptide-Derived κ-Opioid Agonists (Conorphins): Potent, Selective, and Metabolic Stable Dynorphin A Mimetics with Antinociceptive Properties” (J Med Chem, 2016).

Molecules are shown by their SMILES. pKi: −log10 of the molar value. Where a SMILES comes first, the peptide text is derived from it.

The pKi is −log10 of the Ki, conventionally taken in molar units.

Kappa-type opioid receptor, sequence (P41145 whole entry): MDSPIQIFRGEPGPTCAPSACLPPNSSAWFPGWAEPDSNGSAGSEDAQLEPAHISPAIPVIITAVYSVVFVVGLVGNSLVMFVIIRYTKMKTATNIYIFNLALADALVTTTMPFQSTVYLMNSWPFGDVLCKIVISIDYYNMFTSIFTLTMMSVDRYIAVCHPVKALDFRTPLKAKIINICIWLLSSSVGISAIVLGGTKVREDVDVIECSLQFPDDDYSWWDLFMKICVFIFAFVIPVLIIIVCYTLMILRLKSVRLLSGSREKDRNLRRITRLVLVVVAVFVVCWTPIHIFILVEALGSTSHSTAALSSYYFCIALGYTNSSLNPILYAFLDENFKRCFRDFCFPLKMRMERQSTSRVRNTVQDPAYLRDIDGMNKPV

The target in this assay is Kappa-type opioid receptor (Homo sapiens, UniProt P41145). Kind of assay: Displacement of [3H]U69593 from human kappa opioid receptor expressed in CHO-K1 cells incubated for 1 hr by 1450 microbeta scintillation counter analysis. In kind it is cell-based. A digest of the protocol:
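Membranes from transiently KOR-transfected CHO-K1 cells (~2 µg/well) used in SPA with 3H-U69,593 (1 nM). Competitor ranged 1 pM–10 µM in 50 mM Tris-HCl pH 7.4, 5 mM MgCl2, 0.1% BSA. Incubated 1 h at room temperature with shaking. Nonspecific binding defined with 10 µM dynorphin A. Sigmoidal dose-response fit; at least three independent experiments in triplicate.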
`CC[C@H](C)[C@H](NC(=O)[C@H](CCCN=C(N)N)NC(=O)[C@H](CCCN=C(N)N)NC(=O)[C@H](CC(C)C)NC(=O)[C@H](Cc1ccccc1)NC(=O)CNC(=O)CNC(=O)[C@@H](N)Cc1ccc(O)cc1)C(=O)N[C@@H](CCCN=C(N)N)C(=O)N1CCC[C@H]1C(=O)N[C@@H](CCCCN)C(=O)N[C@@H](CC(C)C)C(=O)N[C@@H](CCCCN)C(N)=O` showed a pKi of 9.40. In turn, `CC[C@H](C)[C@H](NC(=O)[C@H](CCC(N)=O)NC(=O)[C@H](CCCNC(=N)N)NC(=O)[C@H](Cc1c[nH]cn1)NC(=O)[C@@H]1CSSC[C@H](NC(=O)[C@@H](N)CC(N)=O)C(=O)N1)C(=O)N[C@H]1CSSC[C@@H](C(N)=O)NC1=O` (HELM PEPTIDE1{N.C.C.H.R.Q.I.C.C.[am]}$PEPTIDE1,PEPTIDE1,2:R3-3:R3|PEPTIDE1,PEPTIDE1,8:R3-9:R3$$$V2.0) gave a pKi of 6.86. Consider `N=C(N)NCCC[C@@H](NC(=O)[C@@H](CCCNC(=N)N)NC(=O)[C@@H]1CCCN1C(=O)c1ccccc1)C(=O)N[C@@H](CC1CCCCC1)C(=O)N[C@H]1CSSCC(C(N)=O)NC1=O` (single isomer, unassigned), for which the pKi is 7.22. Take `CC(C)C[C@H](NC(=O)[C@@H](CCCNC(=N)N)NC(=O)[C@@H](CCCNC(=N)N)NC(=O)[C@@H]1CCCN1C(=O)c1ccccc1)C(=O)N[C@@H](CC1CCCCC1)C(=O)N[C@H]1CSSC[C@@H](C(N)=O)NC1=O`: the pKi was 8.85.

`CC[C@H](C)[C@H](NC(=O)[C@H](CCC(N)=O)NC(=O)[C@H](CCCNC(=N)N)NC(=O)[C@H](CCCNC(=N)N)NC(=O)[C@@H]1CSSC[C@H](NC(=O)[C@@H](N)CC(N)=O)C(=O)N1)C(N)=O` (HELM PEPTIDE1{N.C.C.R.R.Q.I.[am]}$PEPTIDE1,PEPTIDE1,2:R3-3:R3$$$V2.0): the pKi was 4.83. Under `CC[C@H](C)[C@H](NC(=O)[C@H](CCC(N)=O)NC(=O)[C@H](CCCCN)NC(=O)[C@H](CCCNC(=N)N)NC(=O)[C@@H]1CSSC[C@H](NC(=O)[C@@H](N)CC(N)=O)C(=O)N1)C(=O)N[C@H]1CSSC[C@@H](C(N)=O)NC1=O` (HELM PEPTIDE1{N.C.C.R.K.Q.I.C.C.[am]}$PEPTIDE1,PEPTIDE1,2:R3-3:R3|PEPTIDE1,PEPTIDE1,8:R3-9:R3$$$V2.0) stands 6.68. With `C[C@H](NC(=O)[C@@H](CCCNC(=N)N)NC(=O)[C@@H](CCCNC(=N)N)NC(=O)[C@@H]1CCCN1C(=O)c1ccccc1)C(=O)N[C@@H](CC1CCCCC1)C(=O)N[C@H]1CSSC[C@@H](C(N)=O)NC1=O` the figure was 9.54. In turn, `N=C(N)NCCC[C@@H](NC(=O)c1ccc(F)cc1)C(=O)N[C@H](CCCNC(=N)N)C(=O)N[C@@H](CCC(N)=O)C(=O)N[C@@H](CC1CCCCC1)C(=O)N[C@H]1CSSC[C@@H](C(N)=O)NC1=O` had a pKi of 8.27. As to `CC[C@H](C)[C@H](NC(=O)[C@H](CCC(N)=O)NC(=O)[C@H](CCCNC(=N)N)NC(=O)[C@H](CCCNC(=N)N)NC(=O)[C@@H]1CSSC[C@H](NC(=O)[C@@H](N)Cc2ccc(O)cc2)C(=O)N1)C(=O)N[C@H]1CSSC[C@@H](C(N)=O)NC1=O` (HELM PEPTIDE1{Y.C.C.R.R.Q.I.C.C.[am]}$PEPTIDE1,PEPTIDE1,2:R3-3:R3|PEPTIDE1,PEPTIDE1,8:R3-9:R3$$$V2.0), the pKi was 7.39.

In the case of `N=C(N)NCCC[C@@H](NC(=O)[C@@H](CCCNC(=N)N)NC(=O)[C@@H]1CCCN1C(=O)c1ccc([N+](=O)[O-])cc1)C(=O)N[C@@H](CCC(N)=O)C(=O)N[C@@H](CS)C(=O)N[C@@H](CC1CCCCC1)C(=O)N[C@H]1CSSC[C@@H](C(N)=O)NC1=O`, the pKi was 8.66. The compound `CC[C@H](C)[C@H](NC(=O)[C@H](C)NC(=O)[C@H](CCCNC(=N)N)NC(=O)[C@H](CCCNC(=N)N)NC(=O)[C@@H]1CSSC[C@H](NC(=O)[C@@H](N)CC(N)=O)C(=O)N1)C(=O)N[C@H]1CSSC[C@@H](C(N)=O)NC1=O` (HELM PEPTIDE1{N.C.C.R.R.A.I.C.C.[am]}$PEPTIDE1,PEPTIDE1,2:R3-3:R3|PEPTIDE1,PEPTIDE1,8:R3-9:R3$$$V2.0) showed a negative logarithm of the Ki (pKi) of 6.88.
